{
  "source": "ChEMBL document CHEMBL4673269",
  "about": "“Discovery of S64315, a Potent and Selective Mcl-1 Inhibitor” (J Med Chem, 2020)",
  "key": {"Cytochrome P450 3A4": {"target": "Cytochrome P450 3A4 (Homo sapiens, UniProt P08684)", "sequence (P08684 whole entry)": "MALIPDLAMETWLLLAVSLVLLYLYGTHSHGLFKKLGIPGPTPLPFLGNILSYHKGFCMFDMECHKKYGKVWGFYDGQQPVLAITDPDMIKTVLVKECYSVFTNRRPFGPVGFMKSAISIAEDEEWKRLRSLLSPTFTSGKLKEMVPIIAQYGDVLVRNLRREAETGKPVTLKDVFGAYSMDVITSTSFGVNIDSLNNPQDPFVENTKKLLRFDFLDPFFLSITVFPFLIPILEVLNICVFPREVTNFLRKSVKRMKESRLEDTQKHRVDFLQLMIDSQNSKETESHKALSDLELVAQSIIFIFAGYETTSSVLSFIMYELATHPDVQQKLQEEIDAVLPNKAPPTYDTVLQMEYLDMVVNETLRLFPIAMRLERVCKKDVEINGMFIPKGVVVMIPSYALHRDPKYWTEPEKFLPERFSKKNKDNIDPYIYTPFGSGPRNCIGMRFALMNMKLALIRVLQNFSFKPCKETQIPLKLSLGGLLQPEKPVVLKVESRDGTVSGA", "experiment": "Inhibition of CYP3A4 (unknown origin)", "format": "ADME", "summary_of_the_method": "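High-throughput drug-drug interaction screen using human CYP450-transfected cells; IC50 determined for CYP3A4 inhibition.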"}, "AMO1 [1]": {"test_system": "AMO1", "experiment": "Antitumor activity against human AMO1 xenografted in CB-17 SCID mouse assessed as tumor growth inhibition at 12.5 mg/kg, iv administered weekly for upto week 4 measured post last dose measured on day 10", "format": "functional", "conditions": "time 4 weeks, read-out: TGI", "summary_of_the_method": "(§1)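 Female CB-17 SCID mice, 6−7 weeks old. 5 × 10⁶ AMO-1 cells in growth medium/Matrigel 50:50 injected subcutaneously in the right flank. Randomised at about 200 mm³, n = 8 to 10 per group. Dosed iv in 20% HPbCD–25 mM HCl, daily for 5 days or weekly for 4 weeks. Calipers 2−3 times weekly; volume = length × width²/2. TGI computed from median change in volume versus control; delay judged at median volume 500 mm³.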"}, "AMO1 [2]": {"test_system": "AMO1", "experiment": "Antitumor activity against human AMO1 xenografted in CB-17 SCID mouse assessed as maximum tumor growth inhibition at 12.5 mg/kg, iv administered for 5 consecutive days measured post-last dose", "format": "functional", "set-up": "scale not given: the % may be the effect or the level left", "conditions": "time 5 day", "summary_of_the_method": "as §1"}, "AMO1 [3]": {"test_system": "AMO1", "experiment": "Antitumor activity against human AMO1 xenografted in CB-17 SCID mouse assessed as maximum tumor growth inhibition at […] mg/kg, iv administered for 5 consecutive days measured post-last dose", "format": "functional", "set-up": "scale not given: the % may be the effect or the level left", "conditions": "time 5 day"}, "HuT78": {"test_system": "HuT78", "experiment": "Antiproliferative activity against human HUT78 assessed as reduction in cell viability incubated for 3 days by Cell Titer Blue assay", "format": "functional, cell-based", "conditions": "time 3.0 day"}, "Daudi": {"test_system": "Daudi", "experiment": "Antiproliferative activity against human Daudi assessed as reduction in cell viability incubated for 3 days by Cell Titer Blue assay", "format": "functional, cell-based", "conditions": "time 3.0 day"}, "SUD4": {"test_system": "SUD4", "experiment": "Antiproliferative activity against human SU-DHL4 assessed as reduction in cell viability incubated for 3 days by Cell Titer Blue assay", "format": "functional, cell-based", "conditions": "time 3.0 day"}, "MOLM-13": {"test_system": "MOLM-13", "experiment": "Antiproliferative activity against human MOLM13 assessed as reduction in cell viability incubated for 3 days by Cell Titer Blue assay", "format": "functional, cell-based", "conditions": "time 3.0 day"}, "PL21": {"test_system": "PL21", "experiment": "Antiproliferative activity against human PL21 assessed as reduction in cell viability incubated for 3 days by Cell Titer Blue assay", "format": "functional", "conditions": "time 3.0 day"}, "THP-1": {"test_system": "THP-1", "experiment": "Antiproliferative activity against human THP-1 assessed as reduction in cell viability incubated for 3 days by Cell Titer Blue assay", "format": "functional, cell-based", "conditions": "time 3.0 day"}, "[4]": {"target": "Bcl-2-like protein 1 (Homo sapiens) (UniProt Q07817)", "sequence (Q07817 whole entry, the tested form may be a part)": "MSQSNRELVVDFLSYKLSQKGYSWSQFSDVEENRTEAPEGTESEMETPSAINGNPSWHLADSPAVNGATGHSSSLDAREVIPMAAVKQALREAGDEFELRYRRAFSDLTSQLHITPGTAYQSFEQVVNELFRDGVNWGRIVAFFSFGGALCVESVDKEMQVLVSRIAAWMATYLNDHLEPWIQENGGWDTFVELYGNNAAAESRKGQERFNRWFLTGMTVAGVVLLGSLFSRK", "experiment": "Displacement of Bak BH3 domain from FLAG-tagged Bcl-xl (unknown origin) expressed in human Hela cells at 30 to 300 nM incubated for 2 hrs by immunoprecipitation assay", "format": "cell-based", "conditions": "dose 30-300 nM", "summary_of_the_method": "(§2)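 HeLa cells in DMEM with 10% FCS were transiently transfected with Flag-tagged Mcl-1, Bcl-xL or Bcl-2 vectors. 24 h later they were treated for 2 h and lysed (Hepes pH 7.5, 150 mM KCl, MgCl₂, EDTA, 0.4% Triton X100). Cleared lysates were immunoprecipitated with anti-Flag M2 beads. Inputs and IPs were immunoblotted for endogenous Bax, Bak and Flag.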"}, "[5]": {"target": "Apoptosis regulator Bcl-2 (Homo sapiens) (UniProt P10415)", "sequence (P10415 whole entry, the tested form may be a part)": "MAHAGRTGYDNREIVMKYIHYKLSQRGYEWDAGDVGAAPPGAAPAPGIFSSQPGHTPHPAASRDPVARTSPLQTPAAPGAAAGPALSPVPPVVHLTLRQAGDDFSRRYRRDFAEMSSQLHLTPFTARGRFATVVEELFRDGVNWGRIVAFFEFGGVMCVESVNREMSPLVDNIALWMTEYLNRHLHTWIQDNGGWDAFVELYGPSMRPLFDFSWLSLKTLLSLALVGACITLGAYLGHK", "experiment": "Displacement of Bax BH3 domain from FLAG-tagged Bcl-2 (unknown origin) expressed in human Hela cells at 30 to 300 nM incubated for 2 hrs by immunoprecipitation assay", "format": "cell-based", "conditions": "dose 30-300 nM", "summary_of_the_method": "as §2"}, "[6]": {"target": "Induced myeloid leukemia cell differentiation protein Mcl-1 (Homo sapiens) (UniProt Q07820)", "sequence (Q07820 whole entry, the tested form may be a part)": "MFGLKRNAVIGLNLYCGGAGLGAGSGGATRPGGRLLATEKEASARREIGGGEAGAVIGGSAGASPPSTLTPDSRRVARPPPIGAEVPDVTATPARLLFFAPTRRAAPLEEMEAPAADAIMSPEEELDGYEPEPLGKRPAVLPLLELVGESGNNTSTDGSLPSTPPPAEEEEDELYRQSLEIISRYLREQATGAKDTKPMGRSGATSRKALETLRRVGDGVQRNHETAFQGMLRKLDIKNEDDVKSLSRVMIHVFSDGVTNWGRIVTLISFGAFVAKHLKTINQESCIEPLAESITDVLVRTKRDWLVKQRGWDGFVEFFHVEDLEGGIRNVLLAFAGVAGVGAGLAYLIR", "experiment": "Displacement of Bax BH3 domain from FLAG-tagged Mcl-1 (unknown origin) expressed in human Hela cells at 30 to 300 nM incubated for 2 hrs by immunoprecipitation assay", "format": "cell-based", "conditions": "dose 30-300 nM", "summary_of_the_method": "as §2"}, "[7]": {"experiment": "Plasma protein binding in human assessed as unbound fraction", "format": "ADME, cell-free"}, "[8]": {"experiment": "Plasma protein binding in mouse assessed as unbound fraction", "format": "ADME, cell-free"}, "AMO1 [9]": {"test_system": "AMO1", "experiment": "Antitumor activity against human AMO1 cells xenografted in CB-17 SCID mouse assessed as maximum tumor growth inhibition at […] mg/kg, iv administered as bolus dose for 5 consecutive days measured on day 4 relative to control", "format": "functional", "set-up": "scale not given: the % may be the effect or the level left", "conditions": "time 5 day"}},
  "note": "Active and inactive are the calls of the source. The rule behind the calls is not given here.",
  "data": [
    {"smiles": "COc1ccccc1-c1nccc(COc2ccccc2C[C@@H](Oc2ncnc3sc(-c4ccc(F)cc4)c(-c4ccc(OCCN5CCN(C)CC5)c(Cl)c4C)c23)C(=O)O)n1", "values": [
      {"measurement": "IC50", "setting": "Cytochrome P450 3A4", "result": 1800, "unit": "nM"},
      {"measurement": "inhibition in vivo at 12.5 mg/kg", "setting": "AMO1 [1]", "result": 108, "unit": "%"},
      {"measurement": "Activity", "setting": "AMO1 [2]", "result": 162.8, "unit": "%"},
      {"measurement": "Activity", "setting": "AMO1 [3]", "result": 115.8, "unit": "%"},
      {"measurement": "Activity", "setting": "HuT78", "result": "Active"},
      {"measurement": "Activity", "setting": "Daudi", "result": "Active"},
      {"measurement": "Activity", "setting": "SUD4", "result": "Active"},
      {"measurement": "Activity", "setting": "MOLM-13", "result": "Active"},
      {"measurement": "Activity", "setting": "PL21", "result": "Active"},
      {"measurement": "Activity", "setting": "THP-1", "result": "Active"},
      {"measurement": "Activity", "setting": "[4]", "result": "inactive"},
      {"measurement": "Activity", "setting": "[5]", "result": "inactive"},
      {"measurement": "Activity", "setting": "[6]", "result": "Active"},
      {"measurement": "Fu", "setting": "[7]", "result": 0.05, "unit": "%"},
      {"measurement": "Fu", "setting": "[8]", "result": 0.04, "unit": "%"},
      {"measurement": "Activity", "setting": "AMO1 [9]", "result": 189.5, "unit": "%"}
    ]}
  ]
}
